The target in assay [1] is T1, Bromodomain-containing protein 4 (Homo sapiens, UniProt O60885). Description: Inhibition of BRD4-BD1 (unknown origin) incubated for 1 hr by AlphaScreen biotin-JQ1 competition assay.
For assay [2], the target named is Bromodomain testis-specific protein (Homo sapiens, UniProt Q58F21). The experiment in a line: Inhibition of BRDT-BD1 (unknown origin) incubated for 1 hr by AlphaScreen biotin-JQ1 competition assay. A digest of the protocol:
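BD protein at 40 nM, Ni-coated acceptor and streptavidin donor beads each 25 μg/mL. Buffer 50 mM HEPES, 150 mM NaCl, 0.1% BSA, 0.01% Tween20, pH 7.5. Compounds delivered in DMSO. Run under low light, read after 1 h at room temperature.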

For assay [3], the target named is T2, Serine/threonine-protein kinase PLK1 (Homo sapiens, UniProt P53350). Description: Inhibition of human recombinant PLK1 by Z-Lyte assay.
T2 sequence (P53350 whole entry): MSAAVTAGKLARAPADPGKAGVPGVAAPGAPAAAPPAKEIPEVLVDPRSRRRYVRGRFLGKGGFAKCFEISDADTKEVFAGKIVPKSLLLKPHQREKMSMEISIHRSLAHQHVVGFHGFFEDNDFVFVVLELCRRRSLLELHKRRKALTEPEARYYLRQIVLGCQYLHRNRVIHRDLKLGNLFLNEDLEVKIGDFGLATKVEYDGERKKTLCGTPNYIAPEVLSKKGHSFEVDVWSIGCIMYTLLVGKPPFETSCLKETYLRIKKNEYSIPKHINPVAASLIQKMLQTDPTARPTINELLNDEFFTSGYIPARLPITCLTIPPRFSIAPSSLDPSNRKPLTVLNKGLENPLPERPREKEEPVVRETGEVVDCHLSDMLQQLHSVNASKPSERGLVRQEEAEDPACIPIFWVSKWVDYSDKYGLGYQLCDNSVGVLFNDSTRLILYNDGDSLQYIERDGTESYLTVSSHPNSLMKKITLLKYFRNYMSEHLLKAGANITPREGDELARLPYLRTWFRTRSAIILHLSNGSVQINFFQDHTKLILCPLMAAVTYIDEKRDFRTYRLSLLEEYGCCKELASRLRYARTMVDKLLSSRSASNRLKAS
The species entered for a further assay is Homo sapiens. The experiment in a line: Selectivity index, ratio of IC50 for inhibition of BRD4-BD1 (unknown origin) to IC50 for human recombinant PLK1.
Another assay deals with MOLM-13. The experiment in a line: Induction of cell cycle arrest in human MOLM13 assessed as accumulation at G1/G2 phase at 1 uM incubated for 24 hrs by propidium iodide staining based flow cytometry. Type of assay: functional. Summed up:
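MOLM13 cells exposed to 1 μM compound for 24 h, then harvested, stained with propidium iodide and PI fluorescence measured on a flow cytometer for cell-cycle distribution.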
For orientation: In flow cytometry, cells or beads pass a laser one at a time.

Assay [4] deals with Serine/threonine-protein kinase PLK3 (Homo sapiens) (UniProt Q9H4B4). The experiment in a line: Inhibition of human PLK3 expressed in mammalian expression system assessed as remaining enzyme activity at 1 uM. Summed up:
(§1)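 Single-concentration binding panel at 1 uM: BROMOscan (32 bromodomains) and KINOMEscan (468 kinases) competition-binding platforms. Reported as % of DMSO control.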

Assay [5] has as its target T1, Bromodomain-containing protein 4. The experiment in a line: Inhibition of human BRD4-BD1 expressed in bacterial expression system assessed as remaining activity at 1 uM. A digest of the protocol:
as §1

Assay [6] addresses Serine/threonine-protein kinase PLK2 (Homo sapiens) (UniProt Q9NYY3). The experiment in a line: Inhibition of human PLK2 expressed in mammalian expression system assessed as remaining enzyme activity at 1 uM. A digest of the protocol: as §1
Assay [7] has as its target T2, Serine/threonine-protein kinase PLK1. The experiment in a line: Inhibition of human PLK1 expressed in mammalian expression system assessed as remaining enzyme activity at 1 uM. Summed up:
as §1

Activity calls are given as the source filed them. The rule behind the calls is not given here. Some results are limits rather than exact numbers.

Serine/threonine-protein kinase PLK2 (Homo sapiens), sequence (Q9NYY3 whole entry, looked up): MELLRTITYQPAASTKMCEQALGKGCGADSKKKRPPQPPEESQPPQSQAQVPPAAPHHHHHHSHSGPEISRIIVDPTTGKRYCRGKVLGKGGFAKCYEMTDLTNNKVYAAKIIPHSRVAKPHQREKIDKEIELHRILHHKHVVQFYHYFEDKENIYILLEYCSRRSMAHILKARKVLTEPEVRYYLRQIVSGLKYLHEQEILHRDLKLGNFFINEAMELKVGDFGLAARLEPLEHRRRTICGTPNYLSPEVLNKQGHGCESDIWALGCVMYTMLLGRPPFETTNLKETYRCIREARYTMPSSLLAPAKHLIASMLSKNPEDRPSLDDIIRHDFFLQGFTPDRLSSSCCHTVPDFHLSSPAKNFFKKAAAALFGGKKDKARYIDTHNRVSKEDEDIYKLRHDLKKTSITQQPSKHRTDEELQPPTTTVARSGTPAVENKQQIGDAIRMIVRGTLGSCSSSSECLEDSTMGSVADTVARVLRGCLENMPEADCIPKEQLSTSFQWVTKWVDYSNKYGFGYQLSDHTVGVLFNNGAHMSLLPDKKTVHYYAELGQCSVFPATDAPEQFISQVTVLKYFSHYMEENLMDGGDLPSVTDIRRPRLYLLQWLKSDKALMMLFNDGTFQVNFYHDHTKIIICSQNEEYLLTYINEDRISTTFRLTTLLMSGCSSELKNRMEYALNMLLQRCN
Serine/threonine-protein kinase PLK3 (Homo sapiens), sequence (Q9H4B4 whole entry, looked up): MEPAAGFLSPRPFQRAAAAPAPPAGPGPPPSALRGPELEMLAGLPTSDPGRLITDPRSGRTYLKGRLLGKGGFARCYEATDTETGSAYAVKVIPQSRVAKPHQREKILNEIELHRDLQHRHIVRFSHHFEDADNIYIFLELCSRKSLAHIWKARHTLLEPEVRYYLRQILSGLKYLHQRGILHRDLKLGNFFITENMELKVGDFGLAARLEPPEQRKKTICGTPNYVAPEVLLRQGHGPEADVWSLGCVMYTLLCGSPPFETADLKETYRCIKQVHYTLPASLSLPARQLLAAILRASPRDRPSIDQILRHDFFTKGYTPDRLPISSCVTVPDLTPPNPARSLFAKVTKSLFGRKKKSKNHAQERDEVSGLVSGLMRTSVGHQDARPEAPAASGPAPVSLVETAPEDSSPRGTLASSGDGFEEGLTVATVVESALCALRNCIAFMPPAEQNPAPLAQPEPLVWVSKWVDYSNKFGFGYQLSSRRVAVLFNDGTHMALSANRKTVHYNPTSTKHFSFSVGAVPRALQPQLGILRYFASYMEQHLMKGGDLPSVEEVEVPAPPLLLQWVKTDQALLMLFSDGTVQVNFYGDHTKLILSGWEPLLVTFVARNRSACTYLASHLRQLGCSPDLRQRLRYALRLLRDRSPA

`CCC[C@@H]1C(=O)N(C)c2cnc(Nc3ccc(C(=O)NC4CCN(C)CC4)cc3OC3CCCC3)nc2N1C1CCCC1`: the figures for the IC50 in assay [1], in assay [2] and in assay [3] were 596 nM, 1950 nM and 47 nM, respectively.

Turning to `CCC[C@@H]1C(=O)N(C)c2cnc(Nc3ccc(C(=O)NC4CCN(C)CC4)cc3OC)nc2N1C1CCCC1`, the concentration for half-maximal inhibition (IC50) (as a rule, the concentration needed to halve the response being measured) in [1] stood at 2580 nM; in assay [2], 8470 nM; in assay [3] it was 9.9 nM. In addition, the Ratio IC50 in the assay filed under Homo sapiens was over 250.

Turning to `COc1cc(C(=O)NC2CCNCC2)ccc1Nc1ncc2c(n1)N(C1CCCC1)[C@H](C)C(=O)N2C`, the IC50 amounted to 109 nM in assay [1], 560 nM in [2] and 9 nM in [3].

`COc1cc(C(=O)NCCN(C)C)ccc1Nc1ncc2c(n1)N(C1CCCC1)[C@H](C)C(=O)N2C`: the values for the concentration for half-maximal inhibition (IC50) in [1], in assay [2] and in assay [3] were 104 nM, 392 nM and 21 nM, respectively.

For the compound `COc1cc(C(=O)NC2CCN(C)CC2)ccc1Nc1ncc2c(n1)N(C(C)C)[C@H](CC(C)C)C(=O)N2C`, the 50% inhibitory concentration (IC50) in assay [1] worked out at 41900 nM; in assay [3], 218 nM.

In the case of `C[C@H]1C(=O)N(C)c2cnc(Nc3ccc(C(=O)NC4CCN(C)CC4)cc3OC3CCCC3)nc2N1C1CCCC1`, the IC50 in assay [1] was determined as 59 nM; in assay [2], 245 nM; in assay [3], 127 nM.

In the case of `COc1cc(C(=O)NC2CCN(C)CC2)ccc1Nc1ncc2c(n1)N(C(C)C)[C@H](C)C(=O)N2C`, the 50% inhibitory concentration (IC50) in assay [1] amounted to 421 nM; in [2] it was 978 nM; in assay [3], 25.2 nM.

Consider `CN1CCC(NC(=O)c2ccc(Nc3ncc4c(n3)N(C3CCCC3)CC(=O)N4C)c(OC3CCCC3)c2)CC1`, for which the IC50 in [1] is 690 nM; in [2], 3540 nM.

On to `CC[C@@H]1C(=O)N(C)c2cnc(Nc3ccc(C(=O)NC4CCN(C)CC4)cc3OC)nc2N1C1CCCCC1`, for which the IC50 in [1] was found to be 650 nM; in assay [3], 4 nM.

In the case of `COc1cc(C(=O)NC2CCN(C)CC2)ccc1Nc1ncc2c(n1)N(C1CCOCC1)[C@H](CC(C)C)C(=O)N2C`, the IC50 in [1] was over 50000 nM; in [2], over 50000 nM; in assay [3], 322 nM.

Regarding `COc1cc(C(=O)NC2CCN(C)CC2)ccc1Nc1ncc2c(n1)N(C1CCCCC1)[C@H](C)C(=O)N2C`, the IC50 in assay [1] worked out at 310 nM; in [2], 750 nM; in [3], 8.6 nM.

On to `COc1cc(C(=O)NC2CCCCC2)ccc1Nc1ncc2c(n1)N(C1CCCC1)[C@H](C)C(=O)N2C`, for which the figures for the half-inhibitory concentration (IC50) in assay [1], in assay [2] and in assay [3] were 107 nM, 378 nM and 160 nM, respectively.

For the compound `COc1cc(C(=O)NC2CCN(C)CC2)ccc1Nc1ncc2c(n1)N(C1CCCC1)CC(=O)N2C`, the IC50 in [1] was found to be 6630 nM; in assay [2], 26000 nM; in assay [3], 54.1 nM.

As to `CC[C@@H]1C(=O)Nc2cnc(Nc3ccc(C(=O)NC4CCN(C)CC4)cc3OC)nc2N1C1CCCCC1`, the IC50 is over 10000 nM in assay [1] and 37.2 nM in [3]. Moreover, the Ratio IC50 in the assay filed under Homo sapiens is over 250.

Regarding `COc1cc(C(=O)NCCc2ccccc2)ccc1Nc1ncc2c(n1)N(C1CCCC1)[C@H](C)C(=O)N2C`, the IC50 in [1] worked out at 183 nM; in [2], 558 nM; in assay [3] it was 27 nM.

On to `COc1cc(C(=O)NC2CCN(C)CC2)ccc1Nc1ncc2c(n1)N(C1CCCC1)[C@@H](C)C(=O)N2C`, for which the IC50 in [1] is 107 nM; in assay [2], 229 nM; in assay [3], 8.7 nM.

In the case of `COC(=O)c1ccc(Nc2ncc3c(n2)N(C2CCCC2)[C@H](C)C(=O)N3C)c(OC2CCCC2)c1`, the values for the concentration for half-maximal inhibition (IC50) in [1], in assay [2] and in [3] were 253 nM, 933 nM and 457 nM, respectively.

For `C[C@@H]1C(=O)N(C)c2cnc(Nc3ccc(C(=O)NC4CCN(C)CC4)cc3OC3CCCC3)nc2N1C1CCCC1`, the IC50 in [1] was 28 nM; in [2], 102 nM; in assay [3], 40 nM. Moreover, in the assay on MOLM-13, the result was Active.

For the compound `COc1cc(C(=O)NC2CCN(C)CC2)ccc1Nc1ncc2c(n1)N(C1CCCC1)[C@H](C)C(=O)N2C`, the half-maximal inhibitory concentration (IC50) in [1] came out at 84 nM; in assay [2], 342 nM; in assay [3], 1.1 nM. Moreover, the Activity was 0.3 to 0.5% in [4], 12% in [5], 0.3 to 0.5% in assay [6] and 0.3 to 0.5% in assay [7].

For the compound `CC[C@@H]1C(=O)N(C)c2cnc(Nc3ccc(C(=O)NC4CCN(C)CC4)cc3OC)nc2N1C(C)C`, the IC50 worked out at 186 nM in assay [1] and 4 nM in assay [3].

In the case of `CC[C@@H]1C(=O)Nc2cnc(Nc3ccc(C(=O)NC4CCN(C)CC4)cc3OC)nc2N1C(C)C`, the IC50 in assay [1] was over 10000 nM; in assay [3], 2620 nM. The Ratio IC50 in the assay filed under Homo sapiens was over 250.

Take `COc1cc(C(=O)N2CCCCC2)ccc1Nc1ncc2c(n1)N(C1CCCC1)[C@H](C)C(=O)N2C`: the results for the IC50 in [1], in assay [2] and in assay [3] were 94 nM, 369 nM and 95 nM, respectively.
